hIAP block = blocks human intestinal alkaline phosphatase; 0.12% of 330,000 active; inhibition, % at 10 µM; purified IAP, CDP-Star luminescence, 30 min; P09923; AID 2544;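 active = inhibition reaching a set limit with compound at 10 µM in the primary screen, cut at about 35% in these data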;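 note: plate controls were DMSO wells with enzyme for no effect and no-enzyme buffer wells for full effect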
Target sequence (P09923 whole entry, looked up): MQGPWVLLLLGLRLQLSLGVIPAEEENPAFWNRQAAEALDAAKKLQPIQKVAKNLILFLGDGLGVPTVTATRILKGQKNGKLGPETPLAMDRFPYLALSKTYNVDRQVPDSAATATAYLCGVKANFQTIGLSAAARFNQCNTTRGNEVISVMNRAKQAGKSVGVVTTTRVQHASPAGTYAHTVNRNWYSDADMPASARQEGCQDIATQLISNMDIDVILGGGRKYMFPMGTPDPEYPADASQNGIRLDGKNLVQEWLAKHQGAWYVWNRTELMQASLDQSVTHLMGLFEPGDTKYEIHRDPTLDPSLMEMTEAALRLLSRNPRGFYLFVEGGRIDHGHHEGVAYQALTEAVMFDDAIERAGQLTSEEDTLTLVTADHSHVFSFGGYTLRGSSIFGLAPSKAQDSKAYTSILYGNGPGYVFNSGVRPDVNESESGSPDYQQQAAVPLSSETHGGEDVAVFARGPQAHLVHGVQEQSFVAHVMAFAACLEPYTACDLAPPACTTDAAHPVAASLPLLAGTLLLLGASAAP
bIAP inhibitor = blocks bovine intestinal alkaline phosphatase activity. 190,000 tested, under 10 active. inhibition, % at 20 µM. purified bovine IAP, CDP-star luminescence, 30 min;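 active = over 50% inhibition of intestinal alkaline phosphatase at 20 µM in the single-dose screen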
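Incubation: 30 min reaction at room temperature / Material: purified bovine intestinal alkaline phosphatase (IAP) enzyme / Input: enzyme at 1/65,000,000 dilution / Dosing: 20 µM single dose / Signal: CDP-star luminescence signal / Reagent: CDP-star chemiluminescent phosphatase substrate, 30 µM final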
bIAP act = intestinal alkaline phosphatase (bovine) activation; purified bovine IAP, CDP-star luminescence, 30 min; active compounds read high; fold of DMSO-control signal, blank-subtracted; activation factor at 20 µM; 0.17% of 200,000 active; AID 1016;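 active = activation factor of 2 or more at 20 µM, a signal rise over negative controls twice the positive control's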
hIAP activ = increases human intestinal alkaline phosphatase activity; P09923; purified human IAP, CDP-Star luminescence, 30 min; active compounds read high; 1 = vehicle-only enzyme, 0 = enzyme-free background; activation factor at 10 µM; 0.16% of 330,000 active;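 active = activation factor of the enzyme at least 2-fold when tested at 20 µM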
mIAP block = blocks mouse intestinal alkaline phosphatase; inhibition, % at 10 µM; purified mouse IAP, CDP-Star luminescence, 30 min; AID 2806; 0.2% of 330,000 active;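 active = inhibition of at least 40% at 10 µM in the primary screen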;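 note: plate controls were DMSO with enzyme for no effect and no enzyme wells for full effect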
mIAP act = mouse IAP activation. muIAP, CDP-Star luminescence, 30 min; active compounds read high; 1 = vehicle-only enzyme signal, 0 = enzyme-free wells. activation factor at 10 µM. 0.24% of 330,000 active;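 active = activation factor of at least 2 at 20 µM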
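Assay system: mouse IAP enzyme; reagent: chemiluminescent substrate CDP-Star; dosing: test compounds delivered from DMSO solution; schedule: 30 min at room temperature; measured by: luminescence from enzymatic CDP-Star hydrolysis; controls: DMSO-only wells and no-enzyme negative control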
An asterisk follows results filed as active. Hits are enriched below; roughly 0.72% of the tested compounds scored in any of these assays.

Screening Cc1cccc(NC(=S)NC(C)CCc2ccccc2)c1 (stereo unspecified) returned hIAP block -8, bIAP inhibitor 38, bIAP act 0.6, hIAP activ 1.1, mIAP block -117 and mIAP act 2.2*.
For O=S(=O)(Nc1ccccc1N1CCOCC1)c1ccc(Cl)cc1 the results were hIAP block -12, hIAP activ 1.1, mIAP block 6 and mIAP act 0.94.
`N#Cc1c(-c2ccccc2)nc(SCC(=O)Nc2ccc(OC(F)(F)Cl)cc2)[nH]c1=O` gave hIAP block -10, hIAP activ 1.1, mIAP block 4 and mIAP act 0.95.
For Cc1nn(-c2ccccc2)c(C)c1/C=C/C(=O)OCC(=O)Nc1ncc(Cl)cc1Cl the results were hIAP block 5, bIAP inhibitor inactive, bIAP act 11*, hIAP activ 0.95, mIAP block -11 and mIAP act 1.1.
`Cc1ccc(/C=N/Nc2ncnc3nc[nH]c23)cc1` gave hIAP block -117, hIAP activ 2.2*, mIAP block 12 and mIAP act 0.88.
`COC(=O)Cn1cnc2c(nnn2-c2cccc(OC)c2)c1=O` gave hIAP block -15, hIAP activ 1.2, mIAP block -2 and mIAP act 1.
`O=C(NCCN1CCN(Cc2ccccc2)CC1)Nc1cc(Cl)cc(Cl)c1` gave hIAP block -4, hIAP activ 1, mIAP block -102 and mIAP act 2*.
For COc1ccc(N2CC(NC(=O)N3CCc4ccccc43)CC2=O)cc1OC (stereo unspecified) the results were hIAP block 0, bIAP inhibitor -11, bIAP act 1.1, hIAP activ 1, mIAP block 2 and mIAP act 0.98.
For NC(=O)C1CCN(C(=O)C2CC(=O)N(Cc3ccccc3)C2)CC1 (stereo unspecified) the results were hIAP block 16, hIAP activ 0.84, mIAP block 5 and mIAP act 0.95.
For Cc1ccc(-n2ncc3c(N4CCCC(C)C4)ncnc32)c(C)c1 (stereo unspecified) the results were hIAP block -11, hIAP activ 1.1, mIAP block 44* and mIAP act 0.56.
CCN(C(=O)COn1nnc2ccc(S(=O)(=O)N(C)C)cc21)C1CCS(=O)(=O)C1 (stereo unspecified) was read as hIAP block 0, hIAP activ 1, mIAP block -6 and mIAP act 1.1.
For CC(NC(=S)Nc1ccc(OC(F)F)c(Cl)c1)C(C)(C)C (stereo unspecified) the results were hIAP block -46, bIAP inhibitor 7, bIAP act 0.9, hIAP activ 1.5, mIAP block -248 and mIAP act 3.5*.
`O=C(NCc1ccccc1)NC12CC3CC(CC(C3)C1)C2` gave hIAP block 5, hIAP activ 0.95, mIAP block -10 and mIAP act 1.1.
Screening O=C(O)c1ccc(CS(=O)c2cccc(C(F)(F)F)c2)o1 (stereo unspecified) returned hIAP block 26, bIAP inhibitor -224, bIAP act 3.2*, hIAP activ 0.73, mIAP block 0 and mIAP act 1.
Clc1ccc(/C=N/Nc2ncnc3nc[nH]c23)cc1 was read as hIAP block -123, hIAP activ 2.2*, mIAP block -1 and mIAP act 1.
Cc1ccsc1C(=O)Nc1ccc2c(c1)OCCO2 was read as hIAP block 6, bIAP inhibitor -110, bIAP act 2.1*, hIAP activ 0.94, mIAP block -4 and mIAP act 1.
For COC(=O)c1cccc(NC(=O)NC23CC4CC(CC(C4)C2)C3)c1 the results were hIAP block 2, bIAP inhibitor 2, bIAP act 1, hIAP activ 0.98, mIAP block -156 and mIAP act 2.6*.
For O=C(NCc1ccco1)C1CCCN1C(=O)Nc1ccc(Cl)cc1 (stereo unspecified) the results were hIAP block -2, bIAP inhibitor 8, bIAP act 0.9, hIAP activ 1, mIAP block -4 and mIAP act 1.
For COc1ccc(S(=O)(=O)N2CCCOC2CNC(=O)C(=O)NCc2ccccc2F)cc1C (stereo unspecified) the results were hIAP block 25, hIAP activ 0.75, mIAP block -3 and mIAP act 1.

Source: PubChem BioAssay
